What is called inhibition is the change of the read-out against control, counted positive when it falls.

The campaign covered roughly 330,000 compounds. About 1,100 (0.33%) were called active. The sample holds actives, similar compounds and a random draw of the others, so the mix is not that of the screen.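 The calls were made as follows: active = mean inhibition over replicate wells above about 20% (limit read from the data); inactive = the rest.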

In the assay the target is Ubiquitin carboxyl-terminal hydrolase isozyme L5 (Homo sapiens) (UniProt Q9Y5K5). In words: inhibitors of human UCH37 deubiquitinase, primary screen, biochemical, Ub-AMC cleavage, fluorescence (AID 588478).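 Also: 0% = compound-free wells with enzyme and 100% = wells lacking proteasome.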 To be noted: purified proteasome/UCH37, Ub-AMC cleavage fluorescence; hits give high values; concentration not given here. In short, it runs like this: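 Reagent: Ub-AMC substrate; assay system: Proteasome-associated human UCH37 deubiquitinase; controls: no-proteasome and no-compound wells; read-out: % inhibition of Ub-AMC cleavage fluorescence; timing: 30 min preincubation with enzyme, 25 min cleavage at room temperature; signal: AMC fluorescence from Ub-AMC cleavage, excitation 355 nm, emission 460 nm; buffer or medium: Tris-HCl pH 7.4 plus ovalbumin, ATP-MgCl2, DTT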
Sequence of Ubiquitin carboxyl-terminal hydrolase isozyme L5 (Homo sapiens) (Q9Y5K5 whole entry, looked up): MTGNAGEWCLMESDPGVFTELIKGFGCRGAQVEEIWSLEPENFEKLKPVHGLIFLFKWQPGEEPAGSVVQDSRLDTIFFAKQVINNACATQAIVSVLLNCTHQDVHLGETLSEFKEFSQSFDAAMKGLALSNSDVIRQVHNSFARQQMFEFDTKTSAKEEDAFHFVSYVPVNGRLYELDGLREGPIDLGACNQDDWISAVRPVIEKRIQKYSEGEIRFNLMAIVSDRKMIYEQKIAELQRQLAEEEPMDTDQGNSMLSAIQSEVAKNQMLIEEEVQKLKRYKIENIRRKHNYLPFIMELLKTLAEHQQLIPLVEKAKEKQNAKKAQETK
Consider `N#C/C(=C/c1ccc(N2CCOCC2)o1)C(=O)N1CCOCC1`, for which the inhibition was 33.4% (active).
Next, `C[n+]1cn(N=Cc2ccccc2)c2ccccc21`: 0.369% (inactive).
As to `Cc1nn(-c2ccccc2)c(C)c1C=NNC(=O)c1cccs1`, the inhibition was 2.82% (inactive).
`COC(=O)c1ccccc1-c1ccc(C=NNC(N)=O)o1`: the inhibition is -17.5% (inactive).
The figure for `CCOc1ccccc1C=c1sc2nc(-c3ccco3)nn2c1=O` is 3.89% (inactive).
With `O=C(Cc1cccs1)NN=Cc1ccc(O)cc1`, the inhibition is 1.44% (inactive).
The figure for `Cc1ccc(NC(=O)Nc2cccnc2)cc1` is 0.429% (inactive); for `COC(=O)[C@H](C)[C@H]1C[C@]1(C)[C@H](NC(=O)OCc1ccccc1)c1ccccc1` it is 31% (active).
In the case of `O=C(/C=C/c1ccc(N2CCOCC2)cc1)c1ccccc1`, the inhibition is -0.318% (inactive).
Next, `COc1nc(Oc2ccc(=O)n(C)n2)nc(N(C)C)n1`: 29.8% (active); `O=C(NN=Cc1cccnc1)c1cccc(N2CCCC2=O)c1`: 2.39% (inactive).
Next, `Cc1ccc(Cn2nnc3c(=O)[nH]c(C4CCN(S(=O)(=O)/C=C/c5ccccc5)CC4)nc32)cc1`: 0.769% (inactive); `Cc1cccc(C(=O)ON=C(c2ccccc2)c2ccncc2)c1`: 3.58% (inactive); `N#CCC(=O)NN=Cc1cn(Cc2cccc3ccccc23)c2ccccc12`: 1.26% (inactive).
The figure for `CC(Oc1cccc(Cl)c1)c1ccnc2nc(N=CN(C)C)nn12` (stereo not drawn) is -41% (inactive); for `CCS(=O)(=O)N1CCCC(C(=O)NCCCN(C)Cc2ccccc2)C1` (stereo not drawn) it is 29% (active); for `COc1cccc(C=NNC(=S)NC2CC3CCC2C3)c1OC` (stereo not drawn) it is 2.43% (inactive).
Consider `Cc1cc(=O)n2nc(N3CCC(C(=O)Nc4c(F)c(F)c(F)c(F)c4F)CC3)sc2n1`, for which the inhibition is -5.44% (inactive).
The figure for `Cc1cc(N2C(=O)C(=O)/C(=C(/O)c3ccccc3)C2c2cccc(Br)c2)no1` (stereo not drawn) is 21.7% (active); for `Cc1cccc(-c2cc(C(=O)NN=Cc3cccnc3)c3ccccc3n2)c1` it is 1.54% (inactive); for `CCC1SC(C)CC(=NNC(N)=O)C1C` (stereo not drawn) it is 1.74% (inactive).
In the case of `CCS(=O)(=O)N1CCCC(C(=O)NCc2ccc(C)cc2)C1` (stereo not drawn), the inhibition is 9.8% (inactive).
The figure for `CCN1C[C@@H]2[C@@H]3C(=O)N(Cc4ccccc4)C(=O)[C@@H]3[C@](C)(C1=O)N2C(=O)c1ccc(C(C)(C)C)cc1` is 28.4% (active).
The figure for `COc1ccc(C=NNC(=O)CSCC(=O)Nc2ccccc2)cc1` is 2.55% (inactive).
Next, `Cn1cccc1/C=C1\SC(=S)N(NC(=O)c2ccc(Cl)cc2)C1=O`: 1.88% (inactive); `C(=NNc1nc(-c2ccccc2)cs1)c1cccs1`: -0.256% (inactive).
With `O=C(/C=C/c1ccccc1)c1ccoc1`, the inhibition is 35.8% (active).
The figure for `O=C(O)c1ccc2c(c1)C(=O)N(c1ccc(/C=C/C(=O)c3ccccc3)cc1)C2=O` is 8.59% (inactive).

These data come from PubChem BioAssay AID588478 (ICCB-Longwood Screening Facility, Harvard Medical School, 2011).
